From ChEMBL document CHEMBL5365542, “Difluoromethyl-1,3,4-oxadiazoles Are Selective, Mechanism-Based, and Essentially Irreversible Inhibitors of Histone Deacetylase 6” (J Med Chem, 2023)
Positions count from the first letter of the chain named. Active and inactive are the calls of the source. The rule behind the calls is not given here.

What was measured:
[1] = tested on: T1, Histone deacetylase 6 (Danio rerio), F8W4B7 [H573A]; test: Irreversible inhibition of Danio rerio HDAC6 H573A mutant catalytic domain 2 assessed as enzyme catalysed ring opening by measuring reduction in 2-(benzylamino)-N'-(2,2,2-trifluoroacetyl)pyrimidine-5-carbohydrazide formation at 100 uM incubated overnight by LC-MS analysis
T1 sequence (whole entry): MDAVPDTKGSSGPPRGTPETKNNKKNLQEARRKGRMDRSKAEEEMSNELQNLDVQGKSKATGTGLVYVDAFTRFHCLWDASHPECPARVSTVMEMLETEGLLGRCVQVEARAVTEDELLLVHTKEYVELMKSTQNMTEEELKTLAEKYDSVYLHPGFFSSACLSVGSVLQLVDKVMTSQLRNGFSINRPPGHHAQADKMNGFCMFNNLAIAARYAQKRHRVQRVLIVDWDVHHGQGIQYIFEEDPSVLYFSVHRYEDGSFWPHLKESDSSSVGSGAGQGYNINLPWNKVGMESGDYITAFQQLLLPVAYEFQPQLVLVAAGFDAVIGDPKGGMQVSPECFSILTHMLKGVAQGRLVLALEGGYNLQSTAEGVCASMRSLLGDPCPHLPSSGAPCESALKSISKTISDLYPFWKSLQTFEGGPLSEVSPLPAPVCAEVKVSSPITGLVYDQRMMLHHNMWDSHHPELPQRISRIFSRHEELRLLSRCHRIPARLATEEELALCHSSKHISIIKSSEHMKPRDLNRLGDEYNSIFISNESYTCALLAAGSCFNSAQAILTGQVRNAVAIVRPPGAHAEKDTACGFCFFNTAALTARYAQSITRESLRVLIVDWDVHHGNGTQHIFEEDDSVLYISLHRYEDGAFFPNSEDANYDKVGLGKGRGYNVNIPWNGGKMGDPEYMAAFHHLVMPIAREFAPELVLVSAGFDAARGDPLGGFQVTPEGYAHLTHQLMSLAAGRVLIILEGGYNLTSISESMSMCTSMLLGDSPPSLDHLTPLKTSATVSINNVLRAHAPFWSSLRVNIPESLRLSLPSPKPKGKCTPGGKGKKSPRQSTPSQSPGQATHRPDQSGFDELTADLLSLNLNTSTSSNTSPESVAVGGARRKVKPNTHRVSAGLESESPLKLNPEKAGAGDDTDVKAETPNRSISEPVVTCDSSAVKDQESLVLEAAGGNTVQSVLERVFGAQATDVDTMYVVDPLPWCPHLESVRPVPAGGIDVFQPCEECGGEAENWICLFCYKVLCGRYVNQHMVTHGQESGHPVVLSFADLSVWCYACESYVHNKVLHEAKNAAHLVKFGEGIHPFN
How it was run: (§1)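 Zebrafish HDAC6 CD2 mutants were made by site-directed mutagenesis and expressed in BL21(DE3). Enzyme at 50 μM was incubated overnight with 100 μM inhibitor in 50 mM HEPES pH 7.5, 100 mM KCl, 1 mM TCEP, 5% glycerol; an enzyme-free control was included. Protein was methanol-precipitated and filtered, and products were analysed by C18 UPLC-MS with a 2-min gradient.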

[2] = molecular target: Histone deacetylase 1 (Homo sapiens) (UniProt Q13547); test: Inhibition of C-terminal 6His/FLAG tagged human recombinant HDAC1 (1 to 482 residues) […] expressed in Sf9 insect cells using Z-Lys(Ac)-AMC as fluorogenic substrate at 10 uM preincubated for 60 mins followed by substrate addition and measured after 90 mins by microplate reader analysis relative to control; conditions: time 150.0 min
How it was run: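 Human recombinant enzyme was preincubated with 3-fold inhibitor dilutions for 60 min at 25 °C in Tris-HCl pH 8.0 buffer with BSA. ZMAL (75 μM solution) was then added, and the mix was incubated 90 min at 37 °C (max 1% DMSO). Trypsin was added for 30 min at 37 °C, and fluorescence was read at ex 355/em 460. Tested at least twice in duplicate.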

[3] = tested on: T2, Histone deacetylase 6 (Danio rerio), F8W4B7 [H574A]; test: Irreversible inhibition of Danio rerio HDAC6 H574A mutant catalytic domain 2 assessed as enzyme catalysed ring opening by measuring reduction in 2-(Benzylamino)pyrimidine-5-carbohydrazide formation at 100 uM incubated overnight by LC-MS analysis; how it was run: as §1
T2 sequence (whole entry): T1 sequence (whole entry) with A573H, H574A

Histone deacetylase 1 (Homo sapiens), sequence (Q13547 whole entry, the tested form may be a part): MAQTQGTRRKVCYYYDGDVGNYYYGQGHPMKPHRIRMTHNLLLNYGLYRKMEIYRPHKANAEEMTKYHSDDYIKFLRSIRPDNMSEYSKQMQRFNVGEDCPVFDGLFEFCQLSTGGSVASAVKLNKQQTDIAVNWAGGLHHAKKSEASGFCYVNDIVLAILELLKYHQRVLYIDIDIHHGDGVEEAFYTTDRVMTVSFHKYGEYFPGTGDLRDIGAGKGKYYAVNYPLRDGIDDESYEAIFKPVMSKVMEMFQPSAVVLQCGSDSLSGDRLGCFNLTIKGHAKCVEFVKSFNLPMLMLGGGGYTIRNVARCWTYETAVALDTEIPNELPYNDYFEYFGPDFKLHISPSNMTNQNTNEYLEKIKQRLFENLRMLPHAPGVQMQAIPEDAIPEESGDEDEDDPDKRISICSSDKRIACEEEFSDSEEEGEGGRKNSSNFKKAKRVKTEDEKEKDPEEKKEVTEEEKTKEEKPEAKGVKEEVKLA

| Compound | inhibition [1] | inhibition [2] [%] | inhibition [3] |
| --- | --- | --- | --- |
| FC(F)c1nnc(-c2cnc(NCc3ccccc3)nc2)o1 | Active | < 15 | Active |
| FC(F)(F)c1nnc(-c2cnc(NCc3ccccc3)nc2)o1 | Active | < 15 | Active |
